Nine molecules from ChEMBL document CHEMBL1149321, “Synthesis, radiosynthesis, and biological evaluation of carbon-11 and iodine-123 labeled 2beta-carbomethoxy-3beta-[4'-((Z)-2-haloethenyl)phenyl]tropanes: candidate radioligands for in vivo imaging of the serotonin transporter” (J Med Chem, 2004) can be followed below.

Several values for one entry are separate records, joined by “and”; a condition that tells them apart may be missing. Equal values may be shown once.

T1 sequence (P23975 whole entry): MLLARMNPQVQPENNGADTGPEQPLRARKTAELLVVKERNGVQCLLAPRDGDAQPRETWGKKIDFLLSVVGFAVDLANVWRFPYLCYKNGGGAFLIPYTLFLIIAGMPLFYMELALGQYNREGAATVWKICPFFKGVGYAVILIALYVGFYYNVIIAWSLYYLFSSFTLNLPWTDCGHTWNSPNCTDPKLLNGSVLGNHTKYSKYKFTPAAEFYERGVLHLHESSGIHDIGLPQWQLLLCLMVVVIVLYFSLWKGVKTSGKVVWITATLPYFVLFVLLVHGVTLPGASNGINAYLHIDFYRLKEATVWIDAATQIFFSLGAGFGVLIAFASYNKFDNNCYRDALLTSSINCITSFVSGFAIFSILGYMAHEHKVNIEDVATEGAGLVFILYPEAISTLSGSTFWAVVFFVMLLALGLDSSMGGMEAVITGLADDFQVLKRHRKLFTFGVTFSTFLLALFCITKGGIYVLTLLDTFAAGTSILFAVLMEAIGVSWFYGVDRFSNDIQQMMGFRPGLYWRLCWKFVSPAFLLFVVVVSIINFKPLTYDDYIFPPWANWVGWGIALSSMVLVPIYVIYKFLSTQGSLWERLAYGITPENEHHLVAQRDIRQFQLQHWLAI
T2 sequence (Q01959 whole entry): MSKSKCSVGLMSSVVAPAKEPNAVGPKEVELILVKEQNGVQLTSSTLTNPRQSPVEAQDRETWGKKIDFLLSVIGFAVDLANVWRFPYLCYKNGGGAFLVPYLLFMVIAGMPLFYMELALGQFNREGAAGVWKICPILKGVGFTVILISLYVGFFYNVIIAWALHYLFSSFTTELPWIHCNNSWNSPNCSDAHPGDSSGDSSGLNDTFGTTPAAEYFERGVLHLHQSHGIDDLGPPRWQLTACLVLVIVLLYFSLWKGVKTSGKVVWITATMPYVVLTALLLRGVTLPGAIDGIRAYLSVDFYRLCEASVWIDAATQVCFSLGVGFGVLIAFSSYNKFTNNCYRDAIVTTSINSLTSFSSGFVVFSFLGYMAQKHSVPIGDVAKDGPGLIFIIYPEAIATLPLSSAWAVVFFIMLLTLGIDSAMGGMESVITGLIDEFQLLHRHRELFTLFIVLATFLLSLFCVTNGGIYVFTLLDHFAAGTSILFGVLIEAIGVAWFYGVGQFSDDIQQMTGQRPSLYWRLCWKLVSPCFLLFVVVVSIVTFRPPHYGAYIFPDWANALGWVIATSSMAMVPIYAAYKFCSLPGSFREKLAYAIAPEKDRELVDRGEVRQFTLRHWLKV
Sodium-dependent serotonin transporter, sequence (P31645 whole entry): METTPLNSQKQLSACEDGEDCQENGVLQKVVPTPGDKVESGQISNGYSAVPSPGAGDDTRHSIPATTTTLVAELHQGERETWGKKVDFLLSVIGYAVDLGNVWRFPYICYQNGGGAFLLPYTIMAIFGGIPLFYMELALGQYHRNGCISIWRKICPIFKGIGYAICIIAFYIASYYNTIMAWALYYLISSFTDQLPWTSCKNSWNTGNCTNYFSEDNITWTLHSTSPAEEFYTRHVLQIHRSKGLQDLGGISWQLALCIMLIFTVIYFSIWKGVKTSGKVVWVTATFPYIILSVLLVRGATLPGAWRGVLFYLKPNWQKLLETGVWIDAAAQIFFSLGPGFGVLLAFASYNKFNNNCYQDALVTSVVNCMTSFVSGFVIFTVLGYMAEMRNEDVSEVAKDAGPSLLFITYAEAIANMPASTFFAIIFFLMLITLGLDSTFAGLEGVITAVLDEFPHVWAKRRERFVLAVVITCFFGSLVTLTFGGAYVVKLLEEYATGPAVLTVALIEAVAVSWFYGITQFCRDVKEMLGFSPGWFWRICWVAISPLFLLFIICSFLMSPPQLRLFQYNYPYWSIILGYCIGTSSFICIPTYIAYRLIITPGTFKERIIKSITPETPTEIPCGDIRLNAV

The first experiment concerns the target T1, Sodium-dependent noradrenaline transporter (Homo sapiens, UniProt P23975). Description: In vitro binding affinity against human norepinephrine transporter in human embryonic kidney cell line by using [125I]-RTI-55 radioligand. Format: cell-based.
Conditions: not given
The molecule `COC(=O)C1C2CCC(CC1c1ccc(C=C(Br)Br)cc1)N2` (centres undefined) showed an inhibition constant Ki of 5.6 nM.
The molecule `COC(=O)C1C(c2ccc(/C=C\Br)cc2)CC2CCC1N2C` (centres undefined) yielded an inhibitory constant (Ki) of 111 nM.
Molecule `COC(=O)C1C2CCC(CC1c1ccc(/C=C\Br)cc1)N2` (centres undefined) returned a Ki of 2.5 nM.
With `COC(=O)C1C(c2ccc(C=C(Br)Br)cc2)CC2CCC1N2C` (centres undefined), the Ki is 161 nM.
Still for that read-out and setting: then `COC(=O)C1C(c2ccc(/C=C\I)cc2)CC2CCC1N2C` (centres undefined), with 450 nM.

Another experiment addresses T2, Sodium-dependent dopamine transporter (Homo sapiens, UniProt Q01959). Description: In vitro binding affinity against human dopamine transporter in dog kidney cell line by using [125I]RTI-55 as radioligand. Type of experiment: cell-based.
Conditions: not given
The method in brief:
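Membranes of MDCK cells stably expressing hDAT, grown in DMEM/10% FBS/geneticin. […] Competitor 12 concentrations 10⁻¹³–10⁻⁵ M in triplicate; GF/B filtration, gamma counting; Ki as geometric mean of ≥3 assays.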
`COC(=O)C1C2CCC(CC1c1ccc(C=C(Br)Br)cc1)N2` (centres undefined) came in with an inhibitory constant (Ki) of 5.6 nM.
Still for that read-out and setting: the same measure for `COC(=O)C1C(c2ccc(/C=C\Br)cc2)CC2CCC1N2C` (centres undefined): 3.1 nM.
In the case of `COC(=O)C1C2CCC(CC1c1ccc(/C=C\Br)cc1)N2` (centres undefined), the affinity, expressed as Ki, was 3.9 nM.
Same read-out and setting: the same measure for `COC(=O)C1C2CCC(CC1c1ccc(I)cc1)N2` (centres undefined): 0.69 nM; for `COC(=O)C1C(c2ccc(C=C(Br)Br)cc2)CC2CCC1N2C` (centres undefined): 6.73 nM.
Molecule `COC(=O)C1C(c2ccc(/C=C\I)cc2)CC2CCC1N2C` (centres undefined) came in with a Ki of 22 nM.
For `COC(=O)[C@@H]1C2CC[C@H](C[C@@H]1c1ccc(I)cc1)N2C`, the Ki stood at 1.3 nM.
Consider `COC(=O)C1C2CCC(CC1c1ccc(/C=C\I)cc1)N2` (centres undefined), for which the inhibition constant (Ki) stood at 3.5 nM.

The next experiment concerns the target T1, Sodium-dependent noradrenaline transporter. Kind of experiment: In vitro binding affinity against human norepinephrine transporter in human embryonic kidney cell line by using [3H]-[…] radioligand. Format: cell-based.
Conditions: not given
Regarding `CN1C2CCC1C(C(=O)Oc1ccccc1)C(c1ccc(Cl)cc1)C2` (centres undefined), the Ki was 242 nM.
Molecule `COC(=O)C1C2CCC(CC1c1ccc(I)cc1)N2` (centres undefined) displayed an inhibitory constant (Ki) of 7.5 nM.
On the same count and under the same terms, the same measure for `COC(=O)[C@@H]1C2CC[C@H](C[C@@H]1c1ccc(I)cc1)N2C`: 36 nM.

The next experiment has as its target T2, Sodium-dependent dopamine transporter. Kind of experiment: In vitro binding affinity against human dopamine transporter in dog kidney cell line by using [3H]WIN-35428 as the radiotracer. Type of experiment: cell-based.
Conditions: not given
As to `CN1C2CCC1C(C(=O)Oc1ccccc1)C(c1ccc(Cl)cc1)C2` (centres undefined), the Ki was 5.25 nM.

The next experiment has as its target T1, Sodium-dependent noradrenaline transporter. Description: In vitro binding affinity against human norepinephrine transporter in human embryonic kidney cell line using [125I]RTI-55 as radioligand. Format: cell-based.
Conditions: not given
Consider `COC(=O)C1C2CCC(CC1c1ccc(/C=C\I)cc1)N2` (centres undefined), for which the inhibition constant Ki was 24 nM.

Another experiment concerns the target Sodium-dependent serotonin transporter (Homo sapiens, UniProt P31645). Kind of experiment: biochemical. Format: cell-based, kidney.
Conditions: not given
Molecule `CN1C2CCC1C(C(=O)Oc1ccccc1)C(c1ccc(Cl)cc1)C2` (centres undefined) had an inhibition constant (Ki) of 390 nM.
Regarding `COC(=O)C1C2CCC(CC1c1ccc(C=C(Br)Br)cc1)N2` (centres undefined), the Ki was determined as 0.08 nM.
As to `COC(=O)C1C(c2ccc(/C=C\Br)cc2)CC2CCC1N2C` (centres undefined), the Ki was found to be 0.08 nM.
`COC(=O)C1C2CCC(CC1c1ccc(/C=C\Br)cc1)N2` (centres undefined) displayed a Ki of 0.04 nM.
Still for that read-out and setting: then `COC(=O)C1C2CCC(CC1c1ccc(I)cc1)N2` (centres undefined), with 0.36 nM; and `COC(=O)C1C(c2ccc(C=C(Br)Br)cc2)CC2CCC1N2C` (centres undefined), with 1.35 nM; and `COC(=O)C1C(c2ccc(/C=C\I)cc2)CC2CCC1N2C` (centres undefined), with 0.11 nM.
The same measure, in the same setting: then `COC(=O)[C@@H]1C2CC[C@H](C[C@@H]1c1ccc(I)cc1)N2C`, with 4.2 nM; and `COC(=O)C1C2CCC(CC1c1ccc(/C=C\I)cc1)N2` (centres undefined), with 0.05 nM and 0.04 nM (2×).

A further experiment concerns the target T2, Sodium-dependent dopamine transporter. Kind of experiment: In vitro binding affinity against human dopamine transporter in dog kidney cell line using [125I]RTI-55 as radioligand.
Conditions: not given
Format: cell-based.
Turning to `COC(=O)C1C2CCC(CC1c1ccc(/C=C\I)cc1)N2` (centres undefined), the Ki was found to be 15 nM.

Still in this experiment, the particulars now being: kidney.
Consider `COC(=O)C1C2CCC(CC1c1ccc(/C=C\I)cc1)N2` (centres undefined), for which the affinity corresponds to a Ki of 15 nM.

Usually Ki stands for the dissociation constant of the complex between target and ligand, obtained from inhibition or displacement. Low readings indicate higher affinity, high ones lower affinity.
